Consider one compound from ChEMBL document CHEMBL2203081 (Bioorg Med Chem Lett, 2012).

Calls of active or inactive are those of the source. The rule behind the calls is not given here.

The target in assay [1] is Serine/threonine-protein kinase SBK1 (Homo sapiens) (UniProt Q52WX2). The experiment in a line: Inhibition of SBK1 assessed as residual activity at 10 uM relative to control.
Assay [2] has as its target Ephrin type-B receptor 6 (Homo sapiens) (UniProt O15197). The experiment in a line: Inhibition of EPHB6 assessed as residual activity at 10 uM relative to control. The gist of the method: (§1)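 Competition kinase-binding assay (KINOMEscan) across a non-redundant panel of 329 kinases beyond the radiometric panel; residual binding expressed relative to control.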
Assay [3] relates to Leucine-rich repeat serine/threonine-protein kinase 2 (Homo sapiens), Q5S007 [A2016T]. As to conditions: HEK293, 1 to 3 uM.
Leucine-rich repeat serine/threonine-protein kinase 2 (Homo sapiens), Q5S007 [A2016T], sequence (Q5S007 whole entry A2016T): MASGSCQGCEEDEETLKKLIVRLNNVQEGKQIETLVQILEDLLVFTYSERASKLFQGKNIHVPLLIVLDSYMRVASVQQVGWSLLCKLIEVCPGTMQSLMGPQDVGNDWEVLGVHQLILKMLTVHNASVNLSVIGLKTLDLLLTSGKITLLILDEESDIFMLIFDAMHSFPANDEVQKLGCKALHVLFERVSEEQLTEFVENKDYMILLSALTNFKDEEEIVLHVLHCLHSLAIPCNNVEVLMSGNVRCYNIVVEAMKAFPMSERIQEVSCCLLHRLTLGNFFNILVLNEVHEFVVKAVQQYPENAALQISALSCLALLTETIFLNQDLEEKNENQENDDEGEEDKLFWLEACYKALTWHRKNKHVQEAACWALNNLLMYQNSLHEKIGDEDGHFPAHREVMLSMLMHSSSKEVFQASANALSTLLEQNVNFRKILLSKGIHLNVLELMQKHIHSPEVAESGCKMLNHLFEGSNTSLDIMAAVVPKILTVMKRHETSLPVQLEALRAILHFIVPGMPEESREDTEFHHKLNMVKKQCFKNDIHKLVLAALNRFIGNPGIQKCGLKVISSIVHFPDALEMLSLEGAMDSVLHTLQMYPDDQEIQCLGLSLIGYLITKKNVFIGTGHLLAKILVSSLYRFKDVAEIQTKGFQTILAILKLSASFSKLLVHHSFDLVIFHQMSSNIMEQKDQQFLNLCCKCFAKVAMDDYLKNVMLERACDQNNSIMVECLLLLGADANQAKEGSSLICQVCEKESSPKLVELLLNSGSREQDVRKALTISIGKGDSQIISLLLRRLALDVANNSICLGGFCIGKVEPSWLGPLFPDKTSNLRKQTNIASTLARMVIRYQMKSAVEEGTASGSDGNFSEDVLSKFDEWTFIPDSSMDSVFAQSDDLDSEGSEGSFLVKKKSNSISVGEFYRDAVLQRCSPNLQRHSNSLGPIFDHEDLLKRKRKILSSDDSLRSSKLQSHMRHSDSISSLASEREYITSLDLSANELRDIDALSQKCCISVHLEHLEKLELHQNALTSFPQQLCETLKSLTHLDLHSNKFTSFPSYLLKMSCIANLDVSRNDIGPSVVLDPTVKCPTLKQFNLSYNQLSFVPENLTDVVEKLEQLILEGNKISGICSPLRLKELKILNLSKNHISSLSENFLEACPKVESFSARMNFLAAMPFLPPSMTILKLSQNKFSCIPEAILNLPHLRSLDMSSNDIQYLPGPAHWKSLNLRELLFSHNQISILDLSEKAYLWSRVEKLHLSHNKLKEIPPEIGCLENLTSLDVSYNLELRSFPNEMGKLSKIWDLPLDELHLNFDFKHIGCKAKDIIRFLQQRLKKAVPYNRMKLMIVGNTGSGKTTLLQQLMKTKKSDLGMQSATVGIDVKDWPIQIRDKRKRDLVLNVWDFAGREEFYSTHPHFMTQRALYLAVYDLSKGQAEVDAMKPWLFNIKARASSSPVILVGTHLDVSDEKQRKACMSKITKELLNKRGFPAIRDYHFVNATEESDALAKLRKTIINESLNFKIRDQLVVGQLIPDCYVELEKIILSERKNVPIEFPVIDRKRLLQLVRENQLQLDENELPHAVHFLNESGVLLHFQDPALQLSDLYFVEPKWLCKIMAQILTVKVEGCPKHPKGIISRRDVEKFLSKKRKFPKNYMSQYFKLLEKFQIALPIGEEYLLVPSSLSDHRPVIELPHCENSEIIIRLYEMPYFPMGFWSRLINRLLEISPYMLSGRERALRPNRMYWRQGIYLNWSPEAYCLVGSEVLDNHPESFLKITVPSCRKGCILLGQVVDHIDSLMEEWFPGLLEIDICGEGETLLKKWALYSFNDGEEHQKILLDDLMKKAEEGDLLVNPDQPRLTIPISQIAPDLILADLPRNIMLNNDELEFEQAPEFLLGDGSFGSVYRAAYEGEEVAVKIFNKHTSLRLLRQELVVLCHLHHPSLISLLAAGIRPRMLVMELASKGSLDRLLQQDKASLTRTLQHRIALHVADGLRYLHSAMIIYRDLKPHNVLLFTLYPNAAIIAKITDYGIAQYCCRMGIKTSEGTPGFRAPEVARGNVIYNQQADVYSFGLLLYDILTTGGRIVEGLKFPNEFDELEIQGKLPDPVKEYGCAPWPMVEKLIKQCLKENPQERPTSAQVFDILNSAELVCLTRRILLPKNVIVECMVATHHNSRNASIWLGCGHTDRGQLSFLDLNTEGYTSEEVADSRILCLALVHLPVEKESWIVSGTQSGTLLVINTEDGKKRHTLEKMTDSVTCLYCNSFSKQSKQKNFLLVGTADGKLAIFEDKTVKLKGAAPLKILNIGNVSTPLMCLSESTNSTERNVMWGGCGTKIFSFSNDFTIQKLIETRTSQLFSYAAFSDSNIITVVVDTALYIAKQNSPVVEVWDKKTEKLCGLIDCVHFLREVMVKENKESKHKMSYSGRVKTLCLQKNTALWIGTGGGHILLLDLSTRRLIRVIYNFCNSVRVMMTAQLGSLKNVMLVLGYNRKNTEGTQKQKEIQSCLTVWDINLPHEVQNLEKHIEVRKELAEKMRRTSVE
In assay [4] the target is Receptor-interacting serine/threonine-protein kinase 2 (Homo sapiens) (UniProt O43353). The experiment in a line: Inhibition of RIPK2 assessed as residual activity at 10 uM relative to control.
Assay [5] deals with Tyrosine-protein kinase Yes (Homo sapiens) (UniProt P07947). The experiment in a line: Inhibition of YES1 assessed as residual activity at 1 uM.
For assay [6], the target named is Homeodomain-interacting protein kinase 3 (Homo sapiens) (UniProt Q9H422). As to the kind of experiment: Inhibition of HIPK3 assessed as residual activity at 10 uM relative to control.
Homeodomain-interacting protein kinase 3 (Homo sapiens), sequence (Q9H422 whole entry, looked up): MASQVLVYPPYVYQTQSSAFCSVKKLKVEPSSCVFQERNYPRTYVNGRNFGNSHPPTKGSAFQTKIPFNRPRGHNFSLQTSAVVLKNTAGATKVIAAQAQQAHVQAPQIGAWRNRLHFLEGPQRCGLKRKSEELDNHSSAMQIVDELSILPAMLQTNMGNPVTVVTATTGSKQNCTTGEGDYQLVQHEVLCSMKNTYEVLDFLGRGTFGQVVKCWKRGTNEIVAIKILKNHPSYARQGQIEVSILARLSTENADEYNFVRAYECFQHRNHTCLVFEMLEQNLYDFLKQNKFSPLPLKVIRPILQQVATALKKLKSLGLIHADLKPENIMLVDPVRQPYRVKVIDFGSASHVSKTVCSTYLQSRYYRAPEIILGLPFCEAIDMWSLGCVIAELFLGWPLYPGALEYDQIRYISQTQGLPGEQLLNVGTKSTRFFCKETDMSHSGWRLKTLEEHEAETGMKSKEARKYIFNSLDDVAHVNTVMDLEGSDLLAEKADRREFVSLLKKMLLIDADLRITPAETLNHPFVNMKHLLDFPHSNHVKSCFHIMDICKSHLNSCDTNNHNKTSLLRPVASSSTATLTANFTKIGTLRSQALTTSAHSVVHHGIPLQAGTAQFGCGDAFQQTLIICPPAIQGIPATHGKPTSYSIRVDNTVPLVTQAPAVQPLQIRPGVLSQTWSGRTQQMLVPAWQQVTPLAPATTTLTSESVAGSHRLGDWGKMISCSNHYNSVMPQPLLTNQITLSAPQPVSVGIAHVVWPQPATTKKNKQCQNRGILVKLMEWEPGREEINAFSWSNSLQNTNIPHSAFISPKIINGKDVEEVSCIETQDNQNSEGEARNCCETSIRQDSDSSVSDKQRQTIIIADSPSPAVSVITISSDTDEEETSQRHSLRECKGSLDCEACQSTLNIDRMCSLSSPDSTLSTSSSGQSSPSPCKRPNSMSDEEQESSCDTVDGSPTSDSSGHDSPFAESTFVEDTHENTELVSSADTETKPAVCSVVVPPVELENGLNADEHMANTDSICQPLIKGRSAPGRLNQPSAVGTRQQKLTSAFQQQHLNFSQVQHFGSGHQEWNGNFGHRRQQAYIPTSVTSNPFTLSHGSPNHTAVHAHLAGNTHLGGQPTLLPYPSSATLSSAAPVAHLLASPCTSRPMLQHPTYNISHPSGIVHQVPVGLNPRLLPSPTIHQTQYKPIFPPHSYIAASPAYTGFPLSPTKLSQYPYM
Assay [7] deals with Leucine-rich repeat serine/threonine-protein kinase 2 (Homo sapiens), Q5S007 [A2016T]. As to conditions: HEK293, 1 to 3 uM. This is another data set of the same source.
Assay [8] deals with Serine/threonine-protein kinase DCLK1 (Homo sapiens) (UniProt O15075). As to the kind of experiment: Inhibition of DCAMKL1 assessed as residual activity at 10 uM relative to control. The gist of the method: as §1
For assay [9], the target named is Citron Rho-interacting kinase (Homo sapiens) (UniProt O14578). As to the kind of experiment: Inhibition of CIT assessed as residual activity at 10 uM relative to control.
The target in assay [10] is Insulin-like growth factor 1 receptor (Homo sapiens) (UniProt P08069). As to the kind of experiment: Inhibition of IGF-1R assessed as residual activity at 10 uM. The essentials: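 Radioactivity-based enzymatic activity assay of the named kinase, run as part of a 131-kinase specificity panel at the National Centre for Protein Kinase Profiling (Dundee). Residual activity was read at the stated single inhibitor concentration.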

The target in assay [11] is Tyrosine-protein kinase Tec (Homo sapiens) (UniProt P42680). The experiment in a line: Inhibition of TEC assessed as residual activity at 10 uM relative to control.
Tyrosine-protein kinase Tec (Homo sapiens), sequence (P42680 whole entry): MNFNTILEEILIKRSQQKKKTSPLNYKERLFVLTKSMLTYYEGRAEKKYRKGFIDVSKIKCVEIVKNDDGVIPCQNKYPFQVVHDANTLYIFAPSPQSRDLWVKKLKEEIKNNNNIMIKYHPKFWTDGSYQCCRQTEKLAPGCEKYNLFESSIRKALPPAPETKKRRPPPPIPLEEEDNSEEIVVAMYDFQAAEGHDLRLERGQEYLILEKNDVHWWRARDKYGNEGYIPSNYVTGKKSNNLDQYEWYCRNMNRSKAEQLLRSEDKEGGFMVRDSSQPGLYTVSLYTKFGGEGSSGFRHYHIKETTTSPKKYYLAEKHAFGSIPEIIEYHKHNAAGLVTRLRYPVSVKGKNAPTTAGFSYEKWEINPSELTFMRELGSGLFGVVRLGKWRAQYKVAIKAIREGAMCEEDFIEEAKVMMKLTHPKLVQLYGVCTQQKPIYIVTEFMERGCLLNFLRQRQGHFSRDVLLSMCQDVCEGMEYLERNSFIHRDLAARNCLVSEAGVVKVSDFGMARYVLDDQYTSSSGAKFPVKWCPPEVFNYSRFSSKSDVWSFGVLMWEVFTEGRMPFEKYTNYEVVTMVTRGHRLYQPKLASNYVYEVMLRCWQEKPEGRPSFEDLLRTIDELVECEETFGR
Assay [12] deals with Leucine-rich repeat serine/threonine-protein kinase 2 (Mus musculus) (UniProt Q5S006). The experiment in a line: Inhibition of LRRK2 in Swiss mouse 3T3 cells assessed as inhibition of Ser910 autophosphorylation after 90 mins by immunoblot method. The assay is classed as cell-based. The conditions noted are these: NIH3T3.
The target of assay [13] is Serine/threonine-protein kinase tousled-like 1 (Homo sapiens) (UniProt Q9UKI8). As to the kind of experiment: Inhibition of TLK1 assessed as residual activity at 10 uM relative to control.
The target in assay [14] is Cyclin-dependent kinase 14 (Homo sapiens) (UniProt O94921). As to the kind of experiment: Inhibition of PFTK1 assessed as residual activity at 10 uM relative to control.
The target in assay [15] is Ephrin type-A receptor 7 (Homo sapiens) (UniProt Q15375). The experiment in a line: Inhibition of EPHA7 assessed as residual activity at 10 uM relative to control. The essentials:
as §1

For assay [16], the system named is Receptor-type tyrosine-protein kinase FLT3 (Homo sapiens), P36888 [D835Y]. The experiment in a line: Inhibition of FLT3 D835Y mutant assessed as residual activity at 10 uM relative to control.
The target of assay [17] is Serine/threonine-protein kinase SIK1 (Homo sapiens) (UniProt P57059). As to the kind of experiment: Inhibition of SIK assessed as residual activity at 10 uM relative to control.

Serine/threonine-protein kinase SBK1 (Homo sapiens), sequence (Q52WX2 whole entry): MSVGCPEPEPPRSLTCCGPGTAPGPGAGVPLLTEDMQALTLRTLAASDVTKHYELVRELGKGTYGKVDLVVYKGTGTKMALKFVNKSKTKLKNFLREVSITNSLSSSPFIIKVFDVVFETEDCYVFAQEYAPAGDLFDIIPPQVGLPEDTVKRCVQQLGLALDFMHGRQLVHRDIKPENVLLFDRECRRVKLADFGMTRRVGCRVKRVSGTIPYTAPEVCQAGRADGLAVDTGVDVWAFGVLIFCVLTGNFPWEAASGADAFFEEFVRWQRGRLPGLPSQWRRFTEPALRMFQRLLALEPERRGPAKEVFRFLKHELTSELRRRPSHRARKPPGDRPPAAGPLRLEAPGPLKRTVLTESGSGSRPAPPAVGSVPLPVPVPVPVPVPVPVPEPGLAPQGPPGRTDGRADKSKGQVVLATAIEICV

For `O=C(Nc1cccnc1)c1cc(-c2ccnc(F)c2)ccc1OCc1ccccc1`, the Activity in assay [1] is 46%; in assay [2] it was 61%; in assay [4], 53%; in assay [5], 120%; in [6] it was 58%; in [8] it was 57%. Moreover, the Activity was determined as 48% in assay [9]; 117% in assay [10]; 53% in assay [11]; 66% in assay [13]; 80% in assay [14]; 60% in assay [15]. In addition, the Activity in assay [16] amounted to 5.8%; in [17], 46%. The inhibition result in [3] and in [7] was “Active” each time. Besides, the inhibition result in [12] is “Dose-dependent effect”.
